Assay type in all cases: functional
Assay [1] deals with Bacteroides caccae. Description: Antimicrobial activity against Bacteroides caccae assessed as resistant isolates by agar dilution method. In short, it runs like this:
(§1)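 CLSI agar dilution on enriched brucella agar (5% lysed defibrinated sheep blood, 1 μg/ml vitamin K1), plates made on test day. Log-phase inocula adjusted to 0.5 McFarland; about 10^5 CFU/spot by Steers replicator. Incubated anaerobically at 37°C for 48 h. MIC was the lowest concentration giving a marked change in growth versus the drug-free control plate. Resistance rates used CLSI anaerobe breakpoints. Controls were B. fragilis ATCC 25285 and B. thetaiotaomicron ATCC 29741.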

Assay [2] deals with Parabacteroides distasonis. Description: Antimicrobial activity against Bacteroides distasonis assessed as resistant isolates by agar dilution method. In short, it runs like this:
as §1
For orientation: Agar dilution tests growth on a series of plates holding different concentrations.

In assay [3] the test system is Bacteroides fragilis. Description: Antimicrobial activity against Bacteroides fragilis assessed as resistant isolates by agar dilution method. In short, it runs like this:
as §1

Assay [4] deals with Bacteroides ovatus. Description: Antimicrobial activity against Bacteroides ovatus assessed as resistant isolates by agar dilution method. In short, it runs like this:
as §1

Assay [5] relates to Bacteroides thetaiotaomicron. Description: Antimicrobial activity against Bacteroides thetaiotaomicron assessed as resistant isolates by agar dilution method. In short, it runs like this: as §1
Assay [6] relates to Bacteroides uniformis. Description: Antimicrobial activity against Bacteroides uniformis assessed as resistant isolates by agar dilution method. In short, it runs like this:
as §1

Assay [7] relates to Phocaeicola vulgatus. Description: Antimicrobial activity against Bacteroides vulgatus assessed as resistant isolates by agar dilution method. In short, it runs like this: as §1
Assay [8] relates to Bacteroides eggerthii. As to the kind of experiment: Antimicrobial activity against Bacteroides eggerthii assessed as resistant isolates by agar dilution method. In short, it runs like this:
as §1

The test system of assay [9] is Parabacteroides merdae. Description: Antimicrobial activity against Bacteroides merdae assessed as resistant isolates by agar dilution method. In short, it runs like this: as §1
In assay [10] the test system is Bacteroides nordii. As to the kind of experiment: Antimicrobial activity against Bacteroides nordii assessed as resistant isolates by agar dilution method. In short, it runs like this: as §1
Assay [11] has as its system Clostridioides difficile. As to the kind of experiment: Antimicrobial activity against Clostridium difficile by agar dilution method in presence of beta-lactamase inhibitor Sulbactam. In short, it runs like this:
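MICs by CLSI agar dilution on enriched brucella agar (5% lysed defibrinated sheep blood, 1 μg/ml vitamin K1). Log-phase inoculum at 0.5 McFarland, about 10^5 CFU/spot by replicator. Plates held anaerobically at 37°C for 48 h. Endpoint was the lowest concentration giving a marked change in growth against the control plate. Eubacterium lentum ATCC 43055 was the control.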

Assay [12] concerns [Clostridium] innocuum. Description: Antimicrobial activity against Clostridium innocuum assessed as resistant isolates by agar dilution method. Conditions: pooled result: one value given for 4 cell lines, strains, targets or settings.
For assay [13], the system named is Finegoldia magna. As to the kind of experiment: Antimicrobial activity against Finegoldia magna by agar dilution method in presence of beta-lactamase inhibitor Sulbactam. In short, it runs like this:
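Gram-positive anaerobes were tested by CLSI agar dilution on brucella agar enriched with 5% lysed defibrinated sheep blood and 1 μg/ml vitamin K1. Inoculum was log-phase growth at 0.5 McFarland, about 10^5 CFU/spot by replicator. Incubation was anaerobic, 37°C, 48 h. MIC was the lowest concentration with a marked growth change versus the drug-free plate. Eubacterium lentum ATCC 43055 was the control, and tests were repeated if it fell outside the CLSI range.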

For assay [14], the system named is Finegoldia magna. Description: Antimicrobial activity against Finegoldia magna assessed as resistant isolates by agar dilution method. In short, it runs like this:
(§2)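 Agar dilution following CLSI on brucella agar with 5% lysed defibrinated sheep blood and 1 μg/ml vitamin K1, plates made on test day. Log-phase cells at 0.5 McFarland, about 10^5 CFU/spot by Steers replicator, 48 h anaerobic at 37°C. MIC read as the lowest concentration causing a marked growth change versus control. Resistance counted by CLSI anaerobe breakpoints. Eubacterium lentum ATCC 43055 served as control.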

The test system of assay [15] is Peptoniphilus asaccharolyticus. Description: Antimicrobial activity against Peptoniphilus asaccharolyticus assessed as resistant isolates by agar dilution method. Conditions: pooled result: one value given for 4 cell lines, strains, targets or settings. In short, it runs like this:
as §2

In assay [16] the test system is Cutibacterium acnes. As to the kind of experiment: Antimicrobial activity against Propionibacterium acnes by agar dilution method in presence of beta-lactamase inhibitor Sulbactam. In short, it runs like this: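 Log-phase isolates were adjusted to 0.5 McFarland, and about 10^5 CFU/spot was delivered by Steers replicator. Plates were incubated anaerobically at 37°C for 48 h. MIC was the lowest concentration giving a marked growth change versus the control plate. Eubacterium lentum ATCC 43055 was the QC strain, with repeats when out of range.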

Assay [17] has as its system Cutibacterium acnes. As to the kind of experiment: Antimicrobial activity against Propionibacterium acnes assessed as resistant isolates by agar dilution method. In short, it runs like this: as §2
Assay [18] has as its system Propionibacterium. As to the kind of experiment: Antimicrobial activity against Propionibacterium sp. assessed as resistant isolates by agar dilution method. In short, it runs like this:
as §2

Values joined by “and” are separate entries in the source; they are usually repeats but may differ in a detail not shown here. Equal entries are not always repeated.

`CC1(C)S[C@@H]2[C@H](NC(=O)[C@H](N)c3ccccc3)C(=O)N2[C@H]1C(=O)O` [AMPICILLIN]: the Activity in [1] is given as 0%; in [2] it was 6.7%; in assay [3] it was 4.5%; in [4] it was 11.4%; in assay [5], 3.8%; in assay [6], 0%. The Activity was 0% in [7]; 0% in assay [8]; 0% in assay [9]; 0% in assay [10]; 5.6% in assay [12]; 0% in assay [14]. Besides, the Activity in [15], in assay [17] and in [18] was 0% in each case. Moreover, the MIC in assay [11] is 4 µg/mL; in assay [13] it was 2 µg/mL; in assay [13] (Finegoldia magna, read-out: MIC), 2 µg/mL; in assay [16], 0.25 µg/mL and 0.5 µg/mL; in assay [16] (Cutibacterium acnes, read-out: MIC), 0.25 µg/mL.

The MIC is the lowest concentration found to suppress growth.
